From ChEMBL document CHEMBL3593243, “Discovery of novel, potent, selective and cellular active ADC type PTP1B inhibitors via fragment-docking-oriented de novel design” (Bioorg Med Chem, 2015)
The source made the active and inactive calls. The calls are words filed in the database; no cut-off is given here.

Columns and labels:
[1] = molecular target: Receptor-type tyrosine-protein phosphatase F (Homo sapiens) (UniProt P10586); experiment: Inhibition of LAR (unknown origin) using pNPP as substrate at 25 uM relative to control
[2] = molecular target: T1, Tyrosine-protein phosphatase non-receptor type 11 (Homo sapiens) (UniProt Q06124); experiment: Inhibition of SHP2 (unknown origin) using pNPP as substrate at 25 uM relative to control
T1 sequence (whole entry): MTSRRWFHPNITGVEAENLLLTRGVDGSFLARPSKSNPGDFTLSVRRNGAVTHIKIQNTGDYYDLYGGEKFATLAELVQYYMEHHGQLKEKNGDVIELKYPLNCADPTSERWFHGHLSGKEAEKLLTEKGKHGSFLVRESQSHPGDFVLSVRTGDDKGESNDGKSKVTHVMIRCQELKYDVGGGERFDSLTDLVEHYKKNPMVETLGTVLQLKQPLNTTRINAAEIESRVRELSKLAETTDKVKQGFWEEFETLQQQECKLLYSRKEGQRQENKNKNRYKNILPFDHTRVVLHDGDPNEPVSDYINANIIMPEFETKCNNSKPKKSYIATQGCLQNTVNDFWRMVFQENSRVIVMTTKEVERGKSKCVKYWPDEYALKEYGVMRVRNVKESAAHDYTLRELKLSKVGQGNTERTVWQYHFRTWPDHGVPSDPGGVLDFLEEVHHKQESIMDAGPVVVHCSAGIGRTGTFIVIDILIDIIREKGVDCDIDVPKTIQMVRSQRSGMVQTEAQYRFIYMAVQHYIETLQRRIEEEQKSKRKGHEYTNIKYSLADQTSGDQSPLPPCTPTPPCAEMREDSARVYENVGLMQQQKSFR

[3] = molecular target: Tyrosine-protein phosphatase non-receptor type 6 (Homo sapiens) (UniProt P29350); experiment: Inhibition of SHP1 (unknown origin) using pNPP as substrate at 25 uM relative to control
Homo sapiens = species on record: Homo sapiens; experiment: Selectivity ratio of IC50 for TCPTP (unknown origin) to IC50 for recombinant PTP1B (unknown origin)
Outline: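 Ratio of TCPTP to PTP1B IC50. Both enzymes (PTP1B at 30 nM recombinant) assayed with 2 mM pNPP, 1 mM DTT, 1 mM EDTA, pH 6.5, 30 min at 37 °C, NaOH stop, A405; IC50 by logit method, triplicate for PTP1B.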

[4] = molecular target: T2, Tyrosine-protein phosphatase non-receptor type 1 (Homo sapiens) (UniProt P18031); experiment: Competitive inhibition of recombinant PTP1B (unknown origin) assessed as pNPP hydrolysis at 0.1 to 0.8 uM after 30 mins by Lineweaver-Burk plot analysis
T2 sequence (whole entry): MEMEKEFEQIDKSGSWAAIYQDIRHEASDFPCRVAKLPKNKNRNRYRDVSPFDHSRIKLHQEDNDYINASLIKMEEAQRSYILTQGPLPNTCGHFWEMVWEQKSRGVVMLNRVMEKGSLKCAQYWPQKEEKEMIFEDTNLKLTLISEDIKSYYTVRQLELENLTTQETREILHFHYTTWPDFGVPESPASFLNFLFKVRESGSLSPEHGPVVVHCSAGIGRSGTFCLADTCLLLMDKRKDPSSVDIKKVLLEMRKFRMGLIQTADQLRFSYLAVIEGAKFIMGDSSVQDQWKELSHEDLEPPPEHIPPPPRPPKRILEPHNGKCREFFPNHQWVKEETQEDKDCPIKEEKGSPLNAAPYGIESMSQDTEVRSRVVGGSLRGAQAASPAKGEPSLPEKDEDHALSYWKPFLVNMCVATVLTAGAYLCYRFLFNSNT
Outline: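 Kinetics in 100 µL of 50 mM MOPS pH 6.5 with 30 nM recombinant PTP1B. pNPP in 2-fold dilutions from 64 mM, inhibitor at 0.1–0.8 µM (0 as reference). Km and Vmax from Michaelis–Menten fits; mechanism judged by Lineweaver–Burk double-reciprocal plots.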

CHO = experiment: Inhibition of PTP1B in CHO cells transfected with human insulin receptor-beta assessed as increase in insulin-mediated tyrosine phosphorylation of insulin receptor-beta at 25 to 50 uM preincubated for 4 hrs followed by insulin stimulation measured after 10 mins by Western blot analysis; assay type: cell-based; conditions: Cricetulus griseus
Outline: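 CHO cells in F12/10% FBS transfected 8 h with 2 µg human IR plasmid, reseeded and grown 24 h at 37 °C, 5% CO2. Serum-starved 2 h, compound 4 h, then 10 nM insulin 10 min. Lysates (Triton/HEPES pH 7.4 buffer) run on SDS-PAGE, blotted with PY-20 and β-actin.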

[5] = molecular target: T3, Tyrosine-protein phosphatase non-receptor type 2 (Homo sapiens) (UniProt P17706); experiment: Inhibition of TCPTP (unknown origin) assessed as pNPP hydrolysis at 25 uM after 30 mins relative to control
T3 sequence (whole entry): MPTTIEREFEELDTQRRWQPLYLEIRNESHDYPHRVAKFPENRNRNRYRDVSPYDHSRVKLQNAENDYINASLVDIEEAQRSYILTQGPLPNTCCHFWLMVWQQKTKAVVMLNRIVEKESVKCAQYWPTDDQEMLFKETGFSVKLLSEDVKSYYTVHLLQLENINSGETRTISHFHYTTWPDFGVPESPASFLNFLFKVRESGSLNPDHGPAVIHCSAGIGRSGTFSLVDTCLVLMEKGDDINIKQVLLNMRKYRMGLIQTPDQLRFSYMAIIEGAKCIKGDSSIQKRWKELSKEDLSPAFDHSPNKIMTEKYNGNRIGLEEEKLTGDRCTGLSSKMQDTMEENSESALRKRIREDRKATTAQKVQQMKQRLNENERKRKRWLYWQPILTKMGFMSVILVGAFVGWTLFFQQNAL

Receptor-type tyrosine-protein phosphatase F (Homo sapiens), sequence (P10586 whole entry): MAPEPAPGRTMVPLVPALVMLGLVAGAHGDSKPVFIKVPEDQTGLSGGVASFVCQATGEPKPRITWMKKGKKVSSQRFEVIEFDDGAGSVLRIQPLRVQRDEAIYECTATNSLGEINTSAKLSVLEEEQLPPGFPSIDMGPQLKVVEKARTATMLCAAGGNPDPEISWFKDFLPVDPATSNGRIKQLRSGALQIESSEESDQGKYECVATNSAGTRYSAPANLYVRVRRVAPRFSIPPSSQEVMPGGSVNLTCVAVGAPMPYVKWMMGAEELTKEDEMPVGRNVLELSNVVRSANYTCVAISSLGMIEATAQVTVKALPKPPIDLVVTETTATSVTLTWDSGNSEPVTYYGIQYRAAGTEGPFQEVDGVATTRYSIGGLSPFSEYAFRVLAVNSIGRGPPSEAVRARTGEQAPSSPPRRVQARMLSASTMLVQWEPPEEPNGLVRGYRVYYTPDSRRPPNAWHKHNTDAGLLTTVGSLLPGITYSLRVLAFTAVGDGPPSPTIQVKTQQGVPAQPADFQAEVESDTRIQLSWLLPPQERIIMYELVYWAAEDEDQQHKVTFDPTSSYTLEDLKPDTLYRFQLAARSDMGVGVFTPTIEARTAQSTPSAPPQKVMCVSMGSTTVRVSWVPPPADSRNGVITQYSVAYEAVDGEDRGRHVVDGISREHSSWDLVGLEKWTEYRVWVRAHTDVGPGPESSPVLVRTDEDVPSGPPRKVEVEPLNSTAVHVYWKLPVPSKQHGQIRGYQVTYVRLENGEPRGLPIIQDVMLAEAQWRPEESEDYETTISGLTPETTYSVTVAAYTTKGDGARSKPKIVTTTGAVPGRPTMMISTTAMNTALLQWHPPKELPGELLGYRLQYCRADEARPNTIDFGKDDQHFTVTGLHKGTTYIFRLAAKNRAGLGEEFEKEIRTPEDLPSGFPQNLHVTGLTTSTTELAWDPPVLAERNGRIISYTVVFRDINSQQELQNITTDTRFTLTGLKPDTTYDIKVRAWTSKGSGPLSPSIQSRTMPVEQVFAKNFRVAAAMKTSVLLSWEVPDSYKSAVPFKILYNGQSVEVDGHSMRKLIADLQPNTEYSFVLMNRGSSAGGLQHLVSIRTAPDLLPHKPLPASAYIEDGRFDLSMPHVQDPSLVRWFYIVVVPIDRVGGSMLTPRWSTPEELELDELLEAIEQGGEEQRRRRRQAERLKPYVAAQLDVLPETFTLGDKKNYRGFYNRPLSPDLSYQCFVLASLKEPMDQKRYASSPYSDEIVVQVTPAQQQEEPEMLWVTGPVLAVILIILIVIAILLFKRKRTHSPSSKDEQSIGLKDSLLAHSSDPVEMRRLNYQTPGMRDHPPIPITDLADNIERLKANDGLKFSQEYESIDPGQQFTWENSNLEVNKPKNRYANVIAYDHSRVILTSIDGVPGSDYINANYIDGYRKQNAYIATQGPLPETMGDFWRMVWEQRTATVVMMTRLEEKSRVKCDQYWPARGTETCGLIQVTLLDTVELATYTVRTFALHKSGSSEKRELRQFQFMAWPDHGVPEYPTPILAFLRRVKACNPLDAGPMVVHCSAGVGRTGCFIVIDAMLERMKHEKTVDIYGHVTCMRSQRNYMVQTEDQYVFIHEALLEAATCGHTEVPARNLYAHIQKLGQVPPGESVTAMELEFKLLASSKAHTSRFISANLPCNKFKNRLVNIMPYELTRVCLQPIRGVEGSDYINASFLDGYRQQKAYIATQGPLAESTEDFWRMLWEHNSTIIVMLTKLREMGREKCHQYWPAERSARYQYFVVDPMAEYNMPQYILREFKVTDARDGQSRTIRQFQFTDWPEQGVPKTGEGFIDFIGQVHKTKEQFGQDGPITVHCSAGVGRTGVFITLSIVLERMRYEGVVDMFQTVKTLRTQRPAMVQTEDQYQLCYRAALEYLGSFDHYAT
Tyrosine-protein phosphatase non-receptor type 6 (Homo sapiens), sequence (P29350 whole entry): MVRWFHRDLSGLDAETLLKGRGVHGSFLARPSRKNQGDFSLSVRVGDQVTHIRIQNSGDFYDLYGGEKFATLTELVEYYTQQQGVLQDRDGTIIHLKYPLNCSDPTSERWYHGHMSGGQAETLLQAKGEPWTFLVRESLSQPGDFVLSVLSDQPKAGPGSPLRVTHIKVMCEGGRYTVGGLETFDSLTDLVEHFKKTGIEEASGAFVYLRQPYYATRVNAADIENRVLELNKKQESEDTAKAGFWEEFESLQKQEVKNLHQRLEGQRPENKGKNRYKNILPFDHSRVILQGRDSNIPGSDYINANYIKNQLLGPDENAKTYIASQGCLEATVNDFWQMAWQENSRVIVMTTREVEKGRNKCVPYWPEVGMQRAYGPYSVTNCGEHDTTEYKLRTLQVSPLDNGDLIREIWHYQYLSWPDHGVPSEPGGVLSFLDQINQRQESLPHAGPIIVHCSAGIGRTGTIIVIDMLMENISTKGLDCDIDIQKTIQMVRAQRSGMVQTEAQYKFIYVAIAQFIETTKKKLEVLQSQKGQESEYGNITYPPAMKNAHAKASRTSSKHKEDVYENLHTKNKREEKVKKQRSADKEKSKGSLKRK

Structure (SMILES)	inhibition [1]	inhibition [2]	inhibition [3]	Ratio IC50 (Homo sapiens)	inhibition [4]	inhibition (CHO)	inhibition [5]
CCOc1cc(NS(C)(=O)=O)c(OCC)cc1CNC(=O)Nc1ccc(C)cc1	< 50%	< 50%	< 50%	16			
CCOc1cc(NS(C)(=O)=O)c(OCC)cc1CNC(=O)Nc1ccc(Br)cc1	< 50%	< 50%		6			
CCOc1cc(NS(C)(=O)=O)c(OCC)cc1CNC(=O)Nc1ccc(OC)cc1	< 50%	< 50%		> 120	Active	Active	< 50%
